Reference: ChEMBL document CHEMBL1133510, “Synthesis and evaluation of novel steroidal oxime inhibitors of P450 17 (17 alpha-hydroxylase/C17-20-lyase) and 5 alpha-reductase types 1 and 2” (J Med Chem, 2000)
Where “and” joins values, the source holds several entries; their conditions need not be identical. Equal values may be shown once.

What was measured:
[1] = target: T1, 3-oxo-5-alpha-steroid 4-dehydrogenase 1 (Homo sapiens, UniProt P18405); assay: Evaluated for the inhibitory activity against human steroid 5-alpha-reductase type I in human DU-145 cell assay at 5 nM of androstenedione; assay type: cell-based
T1 sequence (P18405 whole entry): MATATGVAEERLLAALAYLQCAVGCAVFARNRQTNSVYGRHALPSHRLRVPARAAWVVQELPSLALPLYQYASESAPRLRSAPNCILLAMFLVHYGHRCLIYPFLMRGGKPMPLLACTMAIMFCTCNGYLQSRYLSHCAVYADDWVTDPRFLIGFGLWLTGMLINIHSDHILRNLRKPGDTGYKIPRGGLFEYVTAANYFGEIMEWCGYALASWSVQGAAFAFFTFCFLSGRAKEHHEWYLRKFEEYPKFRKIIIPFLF
In short: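 Whole human DU-145 cells as source of type 1 enzyme, incubated with radiolabeled androstenedione at 5 nM; HPLC separation of product. IC50 = inhibitor concentration giving 50% inhibition; mean of at least two experiments.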

[2] = target: T1, 3-oxo-5-alpha-steroid 4-dehydrogenase 1; assay: Inhibition of Human steroid 5-alpha-reductase type I expressed in HEK293 cells; assay type: cell-based
In short: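 Human 5α-reductase type 1 cDNA (plasmid pRcCMV-I) stably transfected into HEK293 cells, clones chosen under G418. 300 000 cells/well attached overnight at 37 °C, then fresh DMEM/10% FCS containing 5 nM [3H]androstenedione plus inhibitor (1% DMSO) for 30 min. Supernatant extracted with ether, product measured by HPLC. IC50 taken as mean of at least three experiments.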

[3] = target: T2, 3-oxo-5-alpha-steroid 4-dehydrogenase 2 (Homo sapiens, UniProt P31213); assay: Inhibition of Human steroid 5-alpha-reductase type II expressed in HEK293 cells; assay type: cell-based
T2 sequence (P31213 whole entry): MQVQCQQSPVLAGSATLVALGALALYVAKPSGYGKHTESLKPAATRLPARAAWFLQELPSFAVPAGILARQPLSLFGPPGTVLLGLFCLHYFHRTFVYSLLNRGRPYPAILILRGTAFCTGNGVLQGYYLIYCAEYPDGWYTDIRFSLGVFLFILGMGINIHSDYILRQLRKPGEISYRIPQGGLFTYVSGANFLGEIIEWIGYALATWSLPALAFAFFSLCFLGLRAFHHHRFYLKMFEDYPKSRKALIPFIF
In short: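 Stably transfected HEK293 clones expressing full-length human type 1 or type 2 cDNA; 300 000 cells per well attached overnight at 37 °C. Fresh DMEM/10% FCS with 5 nM [3H]androstenedione and inhibitor added, final DMSO 1%. Incubated 30 min (type 1) or 13 min (type 2); supernatant ether-extracted and analysed by HPLC. Mean of at least three experiments.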

[4] = target: T3, Steroid 17-alpha-hydroxylase/17,20 lyase (Rattus norvegicus, UniProt P11715); assay: Evaluated for the inhibitory activity towards Cytochrome P450 17 rat enzyme using testicular microsome at 25 uM of substrate (progesterone); set-up: species or system Testis
T3 sequence (P11715 whole entry): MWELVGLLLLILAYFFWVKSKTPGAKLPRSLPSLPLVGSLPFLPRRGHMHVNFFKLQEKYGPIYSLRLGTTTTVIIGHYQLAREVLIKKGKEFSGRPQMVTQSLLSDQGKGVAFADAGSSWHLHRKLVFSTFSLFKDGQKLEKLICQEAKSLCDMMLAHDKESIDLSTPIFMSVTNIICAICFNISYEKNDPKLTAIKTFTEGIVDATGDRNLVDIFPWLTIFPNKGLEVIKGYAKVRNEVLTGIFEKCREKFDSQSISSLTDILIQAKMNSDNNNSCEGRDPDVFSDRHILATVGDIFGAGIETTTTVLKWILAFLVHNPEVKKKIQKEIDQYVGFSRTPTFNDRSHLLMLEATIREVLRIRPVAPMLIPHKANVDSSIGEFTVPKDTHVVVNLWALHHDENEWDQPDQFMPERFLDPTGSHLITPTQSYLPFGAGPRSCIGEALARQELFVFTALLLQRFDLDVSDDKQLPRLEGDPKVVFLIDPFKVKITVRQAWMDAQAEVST
In short: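 Testicular microsomes (human for human enzyme, rat for rat enzyme) incubated with progesterone substrate at 25 µM; product measured by RP-HPLC with UV detection. IC50 = concentration giving 50% inhibition, mean of at least two experiments.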

[5] = target: T4, Steroid 17-alpha-hydroxylase/17,20 lyase (Homo sapiens, UniProt P05093); assay: Evaluated for the inhibitory activity towards Cytochrome P450 17 human enzyme using testicular microsome at 25 uM of substrate (progesterone); set-up: species or system Testis
T4 sequence (P05093 whole entry): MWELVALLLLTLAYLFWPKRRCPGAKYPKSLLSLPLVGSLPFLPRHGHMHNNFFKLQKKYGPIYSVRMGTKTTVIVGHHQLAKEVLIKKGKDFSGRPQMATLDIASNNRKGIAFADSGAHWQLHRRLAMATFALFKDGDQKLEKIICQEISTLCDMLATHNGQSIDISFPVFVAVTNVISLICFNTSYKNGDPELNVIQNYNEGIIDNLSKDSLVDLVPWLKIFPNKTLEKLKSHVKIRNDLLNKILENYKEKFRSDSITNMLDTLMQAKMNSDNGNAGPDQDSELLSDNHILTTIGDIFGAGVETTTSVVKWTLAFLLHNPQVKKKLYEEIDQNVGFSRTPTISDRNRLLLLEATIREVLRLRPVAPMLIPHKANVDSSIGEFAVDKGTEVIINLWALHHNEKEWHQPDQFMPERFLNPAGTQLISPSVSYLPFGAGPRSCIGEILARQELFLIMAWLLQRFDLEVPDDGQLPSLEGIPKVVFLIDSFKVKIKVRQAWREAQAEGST

[6] = target: T5, P450 scc (cholesterol side-chain cleavage enzyme, mitochondrial) (Bos taurus, UniProt P00189); assay: Inhibition of P450 scc at 25 uM; conditions: cattle
T5 sequence (P00189 whole entry): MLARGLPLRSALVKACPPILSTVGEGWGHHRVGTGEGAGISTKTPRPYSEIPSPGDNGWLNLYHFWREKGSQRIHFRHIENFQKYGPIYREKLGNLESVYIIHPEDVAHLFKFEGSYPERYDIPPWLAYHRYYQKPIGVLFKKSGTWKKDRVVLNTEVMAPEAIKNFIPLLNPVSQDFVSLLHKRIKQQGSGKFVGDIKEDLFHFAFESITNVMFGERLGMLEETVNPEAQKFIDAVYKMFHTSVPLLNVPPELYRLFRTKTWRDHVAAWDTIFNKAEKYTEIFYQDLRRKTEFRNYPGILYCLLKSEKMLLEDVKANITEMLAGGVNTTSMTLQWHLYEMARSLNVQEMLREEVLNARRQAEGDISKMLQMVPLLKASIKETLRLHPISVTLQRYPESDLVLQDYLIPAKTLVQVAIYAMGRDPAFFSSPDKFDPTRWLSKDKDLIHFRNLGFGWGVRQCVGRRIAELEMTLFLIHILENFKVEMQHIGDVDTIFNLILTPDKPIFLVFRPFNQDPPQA
In short: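 Bovine adrenal P450 scc preparation; inhibitor tested at 25 µM.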

[7] = target: T2, 3-oxo-5-alpha-steroid 4-dehydrogenase 2; assay: Evaluated for the inhibitory activity against human steroid 5-alpha-reductase type 2 from human BPH tissue at 210 nM of testosterone
In short: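 Enzyme from prostate homogenate of BPH patients, assayed at pH 5.5 with radiolabeled testosterone at 210 nM; product separated by HPLC. IC50 taken as inhibitor concentration giving 50% inhibition; mean of at least two experiments.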

[8] = target: T4, Steroid 17-alpha-hydroxylase/17,20 lyase; assay: Inhibition of Human P450 17 and NADPH-P450 reductase co-expressed in Escherichia coli with 25 uM progesterone
[9] = target: T3, Steroid 17-alpha-hydroxylase/17,20 lyase; assay: Inhibition of Cytochrome P450 17 from rat testicular microsome at 25 uM progesterone; No inhibition
[10] = target: T4, Steroid 17-alpha-hydroxylase/17,20 lyase; assay: Inhibition of Cytochrome P450 17 of human testicular microsome at 25 uM progesterone; No inhibition
[11] = target: T6, Thromboxane-A synthase (Homo sapiens) (UniProt P24557); assay: Inhibition of thromboxane synthase P450 TXA2 at 50 uM
T6 sequence (whole entry): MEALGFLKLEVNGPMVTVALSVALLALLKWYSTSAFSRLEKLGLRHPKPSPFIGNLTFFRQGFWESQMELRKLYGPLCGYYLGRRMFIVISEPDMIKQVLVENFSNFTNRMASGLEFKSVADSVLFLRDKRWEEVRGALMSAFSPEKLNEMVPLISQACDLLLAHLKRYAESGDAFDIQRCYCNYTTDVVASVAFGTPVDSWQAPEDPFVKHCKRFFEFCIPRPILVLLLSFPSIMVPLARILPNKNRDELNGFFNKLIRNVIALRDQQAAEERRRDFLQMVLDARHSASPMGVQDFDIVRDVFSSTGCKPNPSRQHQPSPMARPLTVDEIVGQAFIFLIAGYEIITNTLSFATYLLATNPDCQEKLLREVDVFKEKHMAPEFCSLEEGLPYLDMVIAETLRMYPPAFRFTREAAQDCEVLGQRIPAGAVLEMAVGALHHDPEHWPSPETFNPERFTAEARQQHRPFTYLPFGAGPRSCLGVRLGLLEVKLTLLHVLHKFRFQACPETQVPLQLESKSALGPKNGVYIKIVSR
In short: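 Thromboxane synthase activity measured in citrated human whole blood; inhibitor tested at 50 µM.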

Row | IC50 [4] | IC50 [5] | IC50 [7] | Compound | IC50 [1] | IC50 [2] | also measured
1 | 2760 nM | 270 nM | – | CC12CCC(O)CC1=CCC1C2CCC2(C)C(C/C=N/O)CCC12 (configuration not stated) | – | – | inhibition at 25 µM [6]: 74%
2 | 125000 nM | 200 nM | – | C/C(=N/O)[C@H]1CC=C2[C@@H]3CC=C4C[C@@H](O)CC[C@]4(C)[C@H]3CC[C@@]21C | – | – | IC50 [8]: 420 nM
3 | – | – | 430 nM | C/C(CC1CCC2C3CC(=O)C4=CC(=O)CCC4(C)C3CCC12C)=N\O (configuration not stated) | 900 nM | 2900 nM | IC50 [3]: 860 nM; IC50 [9]: Not Active; IC50 [10]: Not Active
4 | > 125000 nM | > 2500 nM | – | CC12CCC(O)CC1=CCC1C2CCC2(C)/C(=C/C=N/O)CCC12 (configuration not stated) | – | – | –
5 | – | > 2500 nM | 3200 nM | C/C(=N/O)[C@H]1CCC2C3CC(=O)C4=CC(=O)CCC4(C)C3CCC21C (some centres not stated) | > 10000 nM | – | IC50 [9]: Not Active
6 | 140 nM | 180 nM | 430 nM | C[C@]12CC[C@H](O)C=C1CC[C@H]1C3CC/C(=C/C=N\O)[C@@]3(C)CC[C@@H]12 (some centres not stated) | – | – | –

Further lines, the compound ahead of its results:

Row | Compound | IC50 [4] | IC50 [5] | IC50 [7] | IC50 [1] | IC50 [2] | also measured
7 | CC(C)(C)NC(=O)[C@H]1CC[C@H]2[C@@H]3CC[C@H]4NC(=O)C=C[C@]4(C)[C@H]3CC[C@]12C [FINASTERIDE] | – | – | – | 40 nM | 540 nM | IC50 [3]: 60 nM
8 | C/C(=N/O)C1=CCC2C3CCC4=CC(=O)CCC4(C)C3CCC12C (configuration not stated) | > 125000 nM | 100 nM | > 10000 nM | > 10000 nM | – | –
9 | C/C(=N/O)[C@H]1CCC2C3CCC4=CC(=O)CCC4(C)C3CCC21C (some centres not stated) | > 125000 nM | > 2500 nM | 580 nM and 1170 nM | 1630 nM | 1770 nM | –
10 | C[C@]12CC[C@H](O)CC1=CC[C@H]1C3CC/C(=C/C=N\O)[C@@]3(C)CC[C@@H]12 (some centres not stated) | 520 nM | 77 nM | – | – | – | IC50 [8]: 230 nM; inhibition [11]: 35%
